Assay outcomes: PubChem, several laboratories
STAT3 act = increases IL-6 driven STAT3 reporter signal | U3A cells, IL-6 STAT3-luciferase reporter, luminescence; 100% = signal with IL-6 EC80 alone | activation (% of control), % at 5.6 µM | 190,000 compounds, 0.91% hits | AID 871;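 active = activation above the screen-wide mean of compound activation plus 3 SD, cut at about 130% in these data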;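 note: 0% = background luminescence of wells with medium and substrate only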
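Material: human U3A cells carrying STAT3-luciferase construct. Measured by: reporter luminescence signal. Timing: compound 1 h, then IL-6 6 h at 37 °C.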
STAT1 activator = increases IFN-gamma driven STAT1 reporter signal; NIH 3T3 STAT1-luciferase reporter, luminescence; 100% = IFN-gamma alone, no compound; activation (% of control), % at 5.5 µM; 200,000 compounds, 2.6% hits; AID 932;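 active = activation above the screen-wide mean activation plus 3 SD, cut at about 130% in these data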;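 note: raw ratio to IFN-gamma control signal so 100% means no change and 0% no light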
STAT1 inh = STAT1 signaling inhibition. NIH 3T3 STAT1-luciferase reporter, IFN-gamma, luminescence. inhibition, % at 5.5 µM. 200,000 compounds, 0.35% hits;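 active = inhibition above a set limit, the mean inhibition across all tested compounds plus 3 SD, cut at about 34% in these data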;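 note: 0% = IFN-gamma with DMSO and 100% = IFN-gamma with 300 µM nifuroxazide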
APP 5'UTR act = activates APP 5'UTR luciferase reporter | SH-SY5Y APP 5'UTR luciferase reporter, luminescence; zero percent = DMSO vehicle wells | activation, % at 2 µM | 190,000 compounds, 1% hits;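 active = activation above a set limit, based on mean plus 3 SD of controls, cut at about 140% in these data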
STAT3 blocker = STAT3 signaling inhibition | U3A cells, IL-6 STAT3-luciferase reporter, luminescence; host cell line lacks STAT1 | inhibition, % at 5.5 µM | 190,000 compounds, 0.89% hits | AID 862;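 active = inhibition above the mean inhibition across all screened compounds plus 3 SD, cut at about 44% in these data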;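 note: 0% = DMSO only wells and 100% = 100 µM nifuroxazide control wells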
NF-kB neuron act = compounds increasing NF-kB expression in human neuronal cells; NF-kB reporter expression; active compounds read high; fold change at 12.5 µM; 190,000 compounds, 1.6% hits; in the data active = fold change above about 3.3
Starred values were filed as active, the others as inactive. Compounds with a hit are over-represented: about 4.9% of the library has one in this group of screens.

For Cn1ccc(NC(=O)Nc2cccc([N+](=O)[O-])c2)n1 the results were STAT3 act 96, STAT1 activator 105, STAT1 inh -7, APP 5'UTR act 13, STAT3 blocker 10 and NF-kB neuron act 2.
COc1ccc(-c2csc(N(CCc3ccccc3)C(=O)COc3ccccc3)n2)cc1 was read as STAT3 act 98, STAT1 activator 102, STAT1 inh -2, APP 5'UTR act -3, STAT3 blocker 6 and NF-kB neuron act 1.1.
`COc1ccc(-c2nnc(SCC(=O)/C(C#N)=C(\C)N)o2)cc1` gave STAT3 act 82, STAT1 activator 136*, STAT1 inh -39, APP 5'UTR act 194*, STAT3 blocker 28 and NF-kB neuron act 5.1*.
Screening O=C(Nc1ccc(Cl)cn1)Nc1ccccc1F returned STAT3 act 120, STAT1 activator 139*, STAT1 inh -45, APP 5'UTR act 17, STAT3 blocker -19 and NF-kB neuron act 2.2.
O=c1oc2ccccc2n1CSC1=NCCS1 was read as STAT3 act 107, STAT1 activator 82, STAT1 inh 20, APP 5'UTR act 23, STAT3 blocker -4 and NF-kB neuron act 4.2*.
For O=C(Nc1ccccc1)c1ccsc1 the results were STAT3 act 91, STAT1 activator 98, STAT1 inh 2, APP 5'UTR act -12, STAT3 blocker 13 and NF-kB neuron act 1.3.
For O=C(c1cccc(C(F)(F)F)c1)C1CCCN(C(=O)CCCN2CCCC2=O)C1 (configuration not stated) the results were STAT3 act 94, STAT1 activator 94, STAT1 inh 6, APP 5'UTR act 17, STAT3 blocker 13 and NF-kB neuron act 0.85.
For O=C(c1ccc(F)cc1)n1ccc(-c2cnc(-c3ccccc3)s2)n1 the results were STAT3 act 103, STAT1 activator 136*, STAT1 inh -39, APP 5'UTR act 92, STAT3 blocker 3 and NF-kB neuron act 3.6*.
Screening COC(=O)c1c(NC(NC(=O)C(C)C)C(Cl)(Cl)Cl)sc2c1CCC2 (configuration not stated) returned STAT3 act 100, STAT1 activator 103, STAT1 inh -3, APP 5'UTR act -7, STAT3 blocker -3 and NF-kB neuron act 0.97.
For COCCCN1C(=O)/C(=C/c2ccc(CNS(=O)(=O)c3ccccc3)o2)C(C(=O)OC)=C1C the results were STAT3 act 88, STAT1 activator 93, STAT1 inh 4, APP 5'UTR act 2, STAT3 blocker 19 and NF-kB neuron act 0.93.
For CCc1ccc(Nc2nnc(SC3CCOC3=O)s2)cc1 (configuration not stated) the results were STAT3 act 100, STAT1 activator 101, STAT1 inh -2, APP 5'UTR act -8, STAT3 blocker 3 and NF-kB neuron act 0.96.
Screening COc1ccccc1-c1ccc(Nc2ccc(C(=O)N3CCOCC3)cc2)nn1 returned STAT3 act 94, STAT1 activator 106, STAT1 inh -6, APP 5'UTR act 2, STAT3 blocker 9 and NF-kB neuron act 1.3.
`CC(=O)c1ccc(Nc2cc(C)nc3ccccc23)cc1` gave STAT3 act 95, STAT1 activator 110, STAT1 inh -12, APP 5'UTR act -42, STAT3 blocker 16 and NF-kB neuron act 1.2.
For Cn1cccc1C(=O)Nc1nc(-c2ccccn2)cs1 the results were STAT3 act 91, STAT1 activator 135*, STAT1 inh -39, APP 5'UTR act 43, STAT3 blocker 17 and NF-kB neuron act 5.1*.
Screening O=C(c1ccco1)N1CCN(C(=O)c2ccc(COc3ccc4c(c3)CCC4)o2)CC1 returned STAT3 act 98, STAT1 activator 132*, STAT1 inh -35, APP 5'UTR act -4, STAT3 blocker 6 and NF-kB neuron act 0.45.
Oc1ccc(CN2CCCCC2)c2cccnc12 was read as STAT3 act 100, STAT1 activator 99, STAT1 inh -1, APP 5'UTR act -88, STAT3 blocker 4 and NF-kB neuron act 11*.
`CCN(CC)c1ccc(NC(=S)NCC2CCCO2)cc1` (configuration not stated) gave STAT3 act 107, STAT1 activator 102, STAT1 inh -4, APP 5'UTR act 24 and STAT3 blocker -3.
For O=C(Nc1nccs1)c1ccc(S(=O)(=O)NCc2cccs2)cc1 the results were STAT3 act 80, STAT1 activator 93, STAT1 inh 8, APP 5'UTR act 7, STAT3 blocker 31 and NF-kB neuron act 0.95.
Screening NC(=S)Cc1nc2n(n1)Cc1ccccc1-2 returned STAT3 act 96, STAT1 activator 105, STAT1 inh -5, APP 5'UTR act 10, STAT3 blocker 3 and NF-kB neuron act 0.84.
CC(Nc1[nH]c(=O)n(C)c(=O)c1N=O)c1ccccc1 (configuration not stated) was read as STAT3 act 102, STAT1 activator 97, STAT1 inh 2, APP 5'UTR act 17, STAT3 blocker -2 and NF-kB neuron act 1.
CC(C)(C)c1ccc(OCC(=O)N/N=C/c2ccsc2)cc1 was read as STAT3 act 113, STAT1 activator 103, STAT1 inh -4, APP 5'UTR act 16, STAT3 blocker -16 and NF-kB neuron act 1.2.
`CC(COc1ccccc1)N1CCC(CO)(Cc2ccccc2)CC1` (configuration not stated) gave STAT3 act 97, STAT1 activator 94, STAT1 inh 5, APP 5'UTR act 27, STAT3 blocker 8 and NF-kB neuron act 4.4*.
`Cc1ccc2nc(NC(=O)c3ccccn3)sc2c1` gave STAT3 act 15, STAT1 activator 19, STAT1 inh 89*, APP 5'UTR act -22, STAT3 blocker 98* and NF-kB neuron act 1.2.
`O=C(N/N=C1\CCc2ccccc21)c1ccccc1Cl` gave STAT3 act 99, STAT1 activator 131*, STAT1 inh -35, APP 5'UTR act 102, STAT3 blocker 5 and NF-kB neuron act 2.9.
Cc1ccccc1OCCSc1nnc(-c2cccnc2)n1N was read as STAT3 act 95, STAT1 activator 99, STAT1 inh 1, APP 5'UTR act -3, STAT3 blocker 10 and NF-kB neuron act 0.95.
Screening O=c1[nH]c(SCc2ccc(F)cc2Cl)nc2ccccc12 returned STAT3 act 86, STAT1 activator 99, STAT1 inh -1, APP 5'UTR act 17, STAT3 blocker 22 and NF-kB neuron act 1.1.
COc1cccc(/C(N)=N/OC(=O)Cc2ccccc2[N+](=O)[O-])c1 was read as STAT3 act 100, STAT1 activator 130*, STAT1 inh -34, APP 5'UTR act 13, STAT3 blocker 7 and NF-kB neuron act 1.5.
`O=C(/C=C/c1ccco1)Nc1nc(-c2ccccc2)cs1` gave STAT3 act 97, STAT1 activator 133*, STAT1 inh -37, APP 5'UTR act 93, STAT3 blocker 1 and NF-kB neuron act 1.5.
For O=C(NCc1ccco1)c1cc(-c2cccs2)on1 the results were STAT3 act 106, STAT1 activator 130*, STAT1 inh -32, APP 5'UTR act 35, STAT3 blocker -4 and NF-kB neuron act 5.2*.
